# Reference: ChEMBL document CHEMBL1155883, “5-Alkyl-6-benzyl-2-(2-oxo-2-phenylethylsulfanyl)pyrimidin-4(3H)-ones, a series of anti-HIV-1 agents of the dihydro-alkoxy-benzyl-oxopyrimidine family with peculiar structure-activity relationship profile” (J Med Chem, 2008)
# Experiments:
# [1] = system: Human immunodeficiency virus 1; assay: Resistance index, ratio of ID50 for reverse transcriptase K103N mutant to IC50 for wild-type HIV1 sreverse transcriptase
# Summary of the method: (§1)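 Recombinant wt and K103N, L100I or Y181I HIV-1 RT (>95% pure), 2-4 nM. RNA-dependent DNA polymerase assay on 0.5 µg poly(rA)/oligo(dT) 10:1 (0.3 µM 3'-OH ends) with 10 µM [3H]-dTTP and 8% final DMSO. Aliquots taken every 2 min. Inhibitor range 0.2-5× ID50, fitted to a noncompetitive model. Fold resistance is mutant ID50 divided by wt ID50.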
# [2] = system: Human immunodeficiency virus 1; assay: Antiviral activity against HIV1 isolates with reverse transcriptase Y181C mutation in human MT4 cells assessed as inhibition of virus-induced cytopathogenicity by MTT assay; type: functional, organism-based; details: Human immunodeficiency virus 1, MT4
# Summary of the method: (§2)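 MT-4 lymphoid cells infected with HIV-1 carrying RT K103N, Y181C or Y188L, in the presence of different drug concentrations. Viable cells counted at day 5 postinfection by MTT colorimetric assay. EC50 is the concentration that inhibits 50% of the HIV-induced cytopathic effect.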
# [3] = Selectivity index, ratio of CC50 for human MT4 cells to EC50 for HIV1 NL4-3; type: toxicity, cell-based; details: read-out: Ratio CC50/EC50
# Summary of the method: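 Computed as CC50/EC50. CC50 comes from MTT viability of mock-infected MT-4 cells and EC50 from MTT protection of NL4-3-infected MT-4 cells, both read at day 5.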
# [4] = system: Human immunodeficiency virus 1; assay: Antiviral activity against HIV1 isolates with reverse transcriptase Y188L mutation in human MT4 cells assessed as inhibition of virus-induced cytopathogenicity by MTT assay; type: functional, organism-based; details: Human immunodeficiency virus 1, MT4; summary of the method: as §2
# [5] = system: Human immunodeficiency virus 1; assay: Antiviral activity against HIV1 NL4-3 in human MT4 cells assessed as inhibition of virus-induced cytopathogenicity by MTT assay; type: functional, organism-based; details: Human immunodeficiency virus 1, NL4-3, MT4
# Summary of the method: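 MT-4 lymphoid cells infected with wild-type HIV-1 NL4-3 in the presence of a range of compound concentrations. Viable cells were counted by MTT colorimetric read-out at day 5 post-infection. EC50 is the concentration giving 50% protection from virus-induced cytopathic effect. Means ± SD from at least two or three experiments.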
# [6] = system: Human immunodeficiency virus 1; assay: Antiviral activity against HIV1 isolates with reverse transcriptase K103N mutation in human MT4 cells assessed as inhibition of virus-induced cytopathogenicity by MTT assay; type: functional, organism-based; details: Human immunodeficiency virus 1, MT4; summary of the method: as §2
# [7] = system: Human immunodeficiency virus 1; assay: Resistance index, ratio of ID50 for reverse transcriptase Y181I mutant to IC50 for wild-type HIV1 reverse transcriptase; summary of the method: as §1
# [8] = Cytotoxicity against human MT4 cells by MTT assay; type: cell-based
# Summary of the method: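 Mock-infected MT-4 cells were exposed to a range of compound concentrations. Viability was read by MTT at day 5. CC50 is the concentration that kills 50% of uninfected cells. The top concentration was limited by compound precipitation in culture medium. Means ± SD from at least two or three experiments.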
# [9] = system: Human immunodeficiency virus 1; assay: Resistance index, ratio of ID50 for reverse transcriptase L100I mutant to IC50 for wild-type HIV1 reverse transcriptase; summary of the method: as §1
# [10] = system: Human immunodeficiency virus 1; assay: Resistance index, ratio of EC50 for drug-resistant HIV1 isolate with reverse transcriptase K103N mutation to EC50 for wild type HIV1 NL4-3; type: functional
# Summary of the method: (§3)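 Fold resistance is the EC50 against the K103N, Y181C or Y188L mutant strain divided by the EC50 against wt NL4-3. Each EC50 is from MT-4 cells infected in the presence of different drug concentrations, with viability read by MTT at day 5 postinfection.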
# [11] = system: Human immunodeficiency virus type 1 reverse transcriptase (Human immunodeficiency virus 1), Q72547 [K103N]
# [12] = system: Human immunodeficiency virus type 1 reverse transcriptase (Human immunodeficiency virus 1), Q72547 [Y181I]
# [13] = system: Human immunodeficiency virus type 1 reverse transcriptase (Human immunodeficiency virus 1), Q72547 [L100I]
# [14] = system: Human immunodeficiency virus 1; assay: Resistance index, ratio of EC50 for drug-resistant HIV1 isolate with reverse transcriptase Y181C mutation to EC50 for wild type HIV1 NL4-3; type: functional; summary of the method: as §3
# [15] = target: Human immunodeficiency virus type 1 reverse transcriptase (Human immunodeficiency virus 1) (UniProt Q72547)
Compound,Ratio [1],EC50 [2],selectivity ratio [3],EC50 [4],EC50 [5],EC50 [6],Ratio [7],CC50 [8],Ratio [9],Ratio EC50 [10],ID50 [11],ID50 [12],ID50 [13],Ratio EC50 [14],ID50 [15]
Cc1ccnc2c1NC(=O)c1cccnc1N2C1CC1 [NEVIRAPINE],17,> 7 µM,> 54,> 7 µM,0.13 µM,4.96 µM,87,> 7 µM,22,38,–,–,–,–,–
CCc1c(Cc2c(F)cccc2F)nc(SCC(=O)c2ccc(F)cc2)[nH]c1=O,60,0.72 µM,> 3160,> 60 µM,0.019 µM,5.14 µM,8,> 60 µM,113,270,3.65 µM,0.51 µM,6.9 µM,38,0.061 µM
CCC(C)c1c(Cc2c(F)cccc2Cl)nc(SCC(=O)c2ccc(F)cc2)[nH]c1=O (centres undefined),–,0.86 µM,> 3180,> 54 µM,0.017 µM,> 54 µM,–,> 54 µM,1360,–,> 40 µM,> 40 µM,32.7 µM,51,0.024 µM
CCc1c(Cc2c(F)cccc2Cl)nc(SCC(=O)c2ccc(F)cc2)[nH]c1=O,50,1.93 µM,> 11400,> 57 µM,0.005 µM,4.14 µM,12,> 57 µM,170,828,1.64 µM,0.38 µM,5.6 µM,386,0.033 µM
CCc1c(Cc2c(F)cccc2F)nc(SCC(=O)c2ccccc2)[nH]c1=O,86,0.2 µM,4670,> 56 µM,0.012 µM,1.3 µM,19,56 µM,126,108,3.7 µM,0.82 µM,5.4 µM,17,0.043 µM
O=C(CSc1nc(Cc2c(F)cccc2Cl)cc(=O)[nH]1)c1ccccc1,1000,> 13 µM,> 10,> 13 µM,1.26 µM,> 13 µM,200,> 13 µM,750,–,2 µM,0.4 µM,1.5 µM,–,0.002 µM
CC(C)c1c(Cc2c(F)cccc2F)nc(SCC(=O)c2ccccc2)[nH]c1=O,198,0.24 µM,> 30000,> 60 µM,0.002 µM,4.46 µM,–,> 60 µM,600,2230,1.58 µM,> 40 µM,4.8 µM,120,0.008 µM
CCC(C)c1c(Cc2c(F)cccc2Cl)nc(SCC(=O)c2ccc(OC)cc2)[nH]c1=O (centres undefined),84,> 40 µM,> 6670,> 40 µM,0.006 µM,> 40 µM,1130,40 µM,3910,–,0.59 µM,7.9 µM,27.4 µM,–,0.007 µM
O=C(CSc1nc(Cc2c(Cl)cccc2Cl)cc(=O)[nH]1)c1ccccc1,308,> 12 µM,> 7,> 12 µM,1.78 µM,> 12 µM,22,> 12 µM,917,–,3.7 µM,0.26 µM,11 µM,–,0.012 µM
COc1ccc(CSc2nc(Cc3c(Cl)cccc3Cl)c(C)c(=O)[nH]2)cc1,25500,–,4570,> 32 µM,–,–,37500,32 µM,–,671,–,–,–,–,–
Cc1c(Cc2c(F)cccc2Cl)nc(SCC(=O)c2ccccc2)[nH]c1=O,1920,1.68 µM,> 267,> 12 µM,0.045 µM,9.48 µM,100,> 12 µM,275,211,23 µM,1.2 µM,3.3 µM,37,0.012 µM
Cc1c(Cc2c(F)cccc2Cl)nc(SCC(=O)c2ccc(F)cc2)[nH]c1=O,30,0.28 µM,> 29500,> 59 µM,0.002 µM,8.72 µM,4,> 59 µM,49,4360,5.35 µM,0.7 µM,8.8 µM,140,0.18 µM
Cc1c(Cc2c(F)cccc2F)nc(SCC(=O)c2ccccc2)[nH]c1=O,32,0.52 µM,4330,> 65 µM,0.015 µM,19 µM,5,65 µM,38,1267,10.4 µM,1.68 µM,12.7 µM,35,0.33 µM
CCc1c(Cc2c(Cl)cccc2Cl)nc(SCC(=O)c2ccc(OC)cc2)[nH]c1=O,21,24.1 µM,> 16,> 54 µM,3.3 µM,> 54 µM,6,> 54 µM,105,–,0.48 µM,0.14 µM,2.42 µM,7,0.023 µM
Cc1c(Cc2c(F)cccc2F)nc(SCC(=O)c2ccc(F)cc2)[nH]c1=O,29,0.35 µM,> 2480,> 62 µM,0.025 µM,> 62 µM,4,> 62 µM,96,–,12 µM,1.71 µM,39.2 µM,14,0.41 µM
CCc1c(Cc2c(F)cccc2Cl)nc(SCC(=O)c2ccc(OC)cc2)[nH]c1=O,–,0.84 µM,> 550,> 11 µM,0.02 µM,4.16 µM,–,> 11 µM,414,208,> 40 µM,> 40 µM,2.9 µM,42,0.007 µM
COc1ccc(C(=O)CSc2nc(Cc3c(F)cccc3Cl)c(C)c(=O)[nH]2)cc1,150,1.57 µM,> 60,> 12 µM,0.2 µM,> 12 µM,67,> 12 µM,1390,–,2.7 µM,1.2 µM,25 µM,8,0.018 µM
CC(C)c1c(Cc2c(F)cccc2F)nc(SCC(=O)c2ccc(F)cc2)[nH]c1=O,71,0.18 µM,> 11600,> 58 µM,0.005 µM,> 58 µM,–,> 58 µM,70,–,5.82 µM,> 40 µM,5.7 µM,36,0.082 µM
